# From PubChem BioAssay
# The list is not random: actives were taken first. Their share in the collection is about 2%.
# TROY NFkB inh – inhibitors of TROY-dependent NF-kB signaling | Q293 LMP1-TROYcd NF-kB luciferase reporter, 4 h | inhibition, % at 10 µM | 0.98% of 360,000 active;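 active means compounds whose plate-normalised and pattern-corrected inhibition of the luciferase reporter signal at the single screening dose is 50% or more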
# CaV13 ICDI inh – Disruptors of the CACNA1D IQ motif to Ca2+-dependent inactivation inhibitor domain association, primary screening, Förster resonance energy transfer in intact living … | HEK cells, CFP/YFP FRET ICDI-IQ, plate reader, 10 min; percent FRET-ratio fall versus neutral wells | inhibition, % at 12.3 µM | 0.098% of 340,000 active | AID 743397;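 active means mean replicate inhibition of at least 30% and at least 1% of replicates passing that level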;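 further: 0% = median of the neutral control wells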
# LGR2 antag – inhibitors of bursicon-induced Drosophila LGR2 receptor cAMP signaling; HEK293 LGR2, CRE-luciferase, bursicon-stimulated, 4 h; inhibition, % at 9.99 µM; 0.35% of 380,000 active; AID 720647;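 active means drop in luminescence signal, shown as inhibition above about 50% in the replicate tests, limit read from the data, passing the limit was not always enough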;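 further: agonist challenge used bursicon conditioned medium at about half maximal strength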
# XiGFP reactiv – reactivates the inactive X chromosome in mouse fibroblasts. XiGFP mouse fibroblasts, % GFP-positive cells imaging, 3 d; cells co-treated with 5-aza-dC sensitizer; scaled so ellipticine positive control = 100%. activation, % at 7.58 µM. 0.055% of 360,000 active. AID 743238;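 active means mean normalized replicate activation at least 10% and every replicate at or above 10%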;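 further: 0% = median of on-plate neutral control wells and 100% = ellipticine 6 µM median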
#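 Material: XiGFP fibroblasts, SV40-immortalized. Buffer or medium: DMEM plus 5-aza-dC sensitizer. Compound: single concentration per compound, delivered by pin transfer. Times: 3 days compound exposure. Controls: ellipticine 6 µM.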
# TWEAK-Fn14 inh – TWEAK-Fn14 signaling inhibition; TWEAK-stimulated Fn14 reporter cells, luciferase luminescence, 8 h; 2% of 360,000 active; inhibition, % at 10 µM; AID 1159606; in the data active means inhibition above about 50%
# * marks the source's active call; other numbers are inactive results; x = no result shown.
SMILES,TROY NFkB inh,CaV13 ICDI inh,LGR2 antag,XiGFP reactiv,TWEAK-Fn14 inh
O=C(Nc1ccc(NC(=O)c2ccco2)c(Cl)c1)c1ccc2c(c1)OCCO2,-30,12,-46,0,-18
CC1=C(C(=O)OCc2ccc3c(c2)OCO3)C(c2ccc(F)cc2)NC(=O)N1 (configuration not stated),55*,-5,28,x,87*
Cc1ccc(C(=O)COC(=O)c2cccc(NC(=O)c3ccc([N+](=O)[O-])cc3[N+](=O)[O-])c2)cc1,59*,-8,x,x,43
Cc1ccc(S(=O)(=O)N2CCCCC2)cc1NC(=O)Cn1cnnn1,7,-4,-3,0,4
Cc1cccn2c(=O)c3cc(C(=O)NCCN4CCOCC4)c(=N)n(CCCN4CCOCC4)c3nc12,-3,16,2,0,11
COc1cccc(NC(=O)N[C@H]2C=C[C@@H](CC(=O)N3CCOCC3)O[C@@H]2CO)c1,x,x,-34,0,x
O=C(NC(=C(Cl)Cl)S(=O)(=O)c1ccc(Cl)cc1)c1ccccc1,13,-10,27,0,96*
CC(=O)Nc1cccc(-c2csc(N)n2)c1,15,-2,13,-1,-4
Cc1ccc(-c2cc(C(=O)N/N=C/c3ccc([N+](=O)[O-])o3)c3ccccc3n2)o1,7,x,-76,0,3
COc1cc(/C=C/C(=O)c2ccc(C)c([N+](=O)[O-])c2)cc(OC)c1O,32,-6,8,1,69*
CCCn1c(=O)c(C(=O)Nc2ncccc2O)c(O)c2ccccc21,43,-5,24,0,87*
CCOc1cc(C2c3c(n[nH]c3C)C(=O)N2c2ccc(Br)cc2)ccc1O (configuration not stated),50*,0,x,x,40
O=S(=O)(c1ccc(Cl)cc1)c1cnc2ccccc2n1,13,9,30,0,59*
CCCOc1ccc(/C=N/Nc2ccccc2[N+](=O)[O-])c(O)c1,91*,-6,x,0,98*
Cc1ccc(C(=O)NNC(=O)CSc2nnc(CNc3ccc(F)cc3)n2C)cc1,x,-5,31,0,x
CO[C@H]1CN(C)C(=O)c2cc(NC(C)=O)ccc2OC[C@H](C)N(C(=O)c2ccc(F)cc2)C[C@H]1C,x,x,1,0,x
CCN(CC)c1ccc(/C=c2\sc3nc4ccccc4n3c2=O)c(O)c1,54*,5,-2,0,67*
O=C(Nc1ccc2c(c1)OCO2)N[C@@H]1CC[C@@H](CCNC(=O)C2CCCC2)O[C@@H]1CO,x,x,-16,0,x
COC(=O)c1cccc(-c2ccc(C(c3c(C)[nH][nH]c3=O)c3c(C)[nH][nH]c3=O)o2)c1,82*,-13,-2,0,8
O=C(O)c1ccc(CSc2nc3ccc(N4C(=O)C5C6C=CC(C6)C5C4=O)cc3s2)cc1 (configuration not stated),34,-4,2,0,51*
COc1ccc(/C=N\n2nnc3ccccc32)cc1,45,-4,x,x,90*
Clc1ccc(OCc2nn3c(-c4ccco4)nnc3s2)c(Cl)c1,69*,-9,x,x,47
CCC(=O)N1C[C@@H](C)[C@@H](OC)CN(C)C(=O)c2cc(NC(=O)NC3CCCC3)ccc2OC[C@@H]1C,x,x,x,0,x
COc1ccc(C(=O)NC(=S)NNC(=O)COc2ccccc2)cc1,17,-5,41,0,63*
O=C(C[C@H]1C=C[C@@H](NC(=O)CN2CCOCC2)[C@@H](CO)O1)NC1CCC1,x,x,-6,-1,x
SMILES,TROY NFkB inh,CaV13 ICDI inh,LGR2 antag,XiGFP reactiv,TWEAK-Fn14 inh
CN1/C(=C/C=C(C#N)C#N)C(C)(C)c2ccccc21,9,12,x,25*,-9
COC(=O)c1ccc2nc(-c3cccc(N)c3)cn2c1,53*,-2,85*,0,95*
COc1ccc(C(=O)N/N=C/c2ccc(OC)c(CN3CCCc4ccccc43)c2)cc1,-13,-8,-4,x,58*
CCOC(=O)C1=C(C)NC(=O)CC1c1cc2c(cc1Br)OCO2 (configuration not stated),x,-8,x,x,100*
COCCCNC(=O)N1c2ccccc2Sc2ccccc21,12,-3,-11,0,9
Cc1ccc(C(C(=O)NC(C)(C)C)N(Cc2cccs2)C(=O)c2ccc3c(c2)OCCO3)cc1 (configuration not stated),24,-2,24,0,24
Cc1cccc(NC(=O)c2ccc3c(=O)n4c(nc3c2)CCCCC4)n1,40,-4,17,0,57*
Cc1ccc(S(=O)(=O)n2nc(OC(=O)c3ccccc3F)cc2N)cc1,30,-3,-13,0,2
C[C@@H]1CN([C@H](C)CO)C(=O)Cc2cc(NC(=O)c3ccncc3)ccc2O[C@H]1CN(C)Cc1ccc(C(=O)O)cc1,x,x,5,-1,x
Cc1cccc(NC(=O)c2cc3ccccc3c(=O)o2)n1,-34,-3,-28,0,51*
COc1cc2c(cc1OC)CN(Cc1nc3ccsc3c(=O)[nH]1)CC2,5,-3,x,x,77*
CCCN1[C@@H]2c3ccc(-c4ccc(C(=O)N(C)C)cc4)c(=O)n3C[C@@H]2[C@@H](CO)[C@@H]1C(=O)NCCOC,x,x,17,0,x
C[n+]1c2cc(N)ccc2cc2ccc(N)cc21,-50,11,0,53*,-28
CCCCCCCOC(=O)C[N+](C)(C)CCOC1CC2CCC1(C)C2(C)C (configuration not stated),63*,-5,23,0,46
CCCN(C)C[C@H]1Oc2cc(-c3ccccc3)ccc2S(=O)(=O)N([C@H](C)CO)C[C@H]1C,x,x,14,0,x
C[C@H](CO)N1C[C@H](C)[C@@H](CN(C)S(=O)(=O)c2ccc(F)cc2)Oc2ncc(/C=C/c3ccccc3)cc2C1=O,x,x,-7,1,x
Cc1nn(-c2ccccc2Cl)c(Cl)c1/C=N/Nc1cccc(C(=O)O)c1,-104,-4,80*,0,-23
COc1ccc(NC(=O)c2cnn(-c3ccccc3)c2C)cc1,-15,0,x,0,50*
CN(C)C(=O)c1ccc(-c2ccc([C@@H]3[C@@H](CO)N4C(=O)CN(C(=O)C5CCC5)C[C@@H]34)cc2)cc1,x,x,-8,0,x
FC(F)(F)c1cnc(-c2cnc3c(-c4ccc(Cl)cc4)cnn3c2)c(Cl)c1,-1,-5,-16,x,5
N/C(=N\OC(=O)c1ccco1)c1ccc(Cl)cc1,-75,-5,-59,0,-12
C[C@@H]1CN([C@H](C)CO)C(=O)c2cc(NC(=O)CCCN(C)C)ccc2O[C@@H]1CN(C)C,x,x,3,0,x
Cc1ccc(/C=C/C(=O)c2ccc([N+](=O)[O-])o2)cc1,x,-6,16,0,x
CCCC#Cc1ccc2c(c1)O[C@@H](CN(C)C(=O)Nc1ccccc1F)[C@H](C)CN([C@@H](C)CO)S2(=O)=O,x,x,8,-1,x
